Only some compounds are listed: those with a hit (about 2.3% of all), similar ones and a draw of the others.
ADAM17 inh: inhibitors of human ADAM17 | P78536 | recombinant ADAM17, EDANS/DABCYL FRET peptide cleavage | inhibition, % at 6.95 µM | actives 0.83% (n = 370,000) | AID 720648;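 active = inhibition above the mean of compounds lying between control limits plus 3 SD, set per campaign, cut at about 8.5% in these data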
PLC-beta3 inh: blocks human PLC-beta3 enzyme activity | inhibition, % at 12.2 µM | Purified PLC-beta3, fluorogenic substrate, fluorescence | actives 0.18% (n = 370,000); in the data active = inhibition above about 11%
Tb MetRS inh: Trypanosoma brucei MetRS inhibition; purified T. brucei MetRS, ATP depletion, Kinase-Glo luminescence; inhibition, % at 11.9 µM; actives 0.4% (n = 360,000); AID 624268;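 active = inhibition above a per-plate cutoff of the control wells' mean inhibition plus 3 SD, cut at about 5.5% in these data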
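Material – parasite MetRS enzyme · Medium – HEPES-MgCl2-KCl buffer plus DTT, spermine, BSA, pyrophosphatase · Reagent – ATP, methionine and E. coli bulk tRNA substrates · Times – 15 min enzyme-compound preincubation, 2 h reaction, 10 min detection, 25 °C · Measured by – luminescence of leftover ATP · Evaluation – percent inhibition relative to median high and low control wells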
ADAM10 inh: ADAM10 inhibition, QFRET primary screen. recombinant ADAM10, EDANS/DABCYL FRET peptide cleavage, 3 h. inhibition, % at 7 µM. actives 0.62% (n = 370,000). AID 720582;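 active = inhibition above a per-campaign cutoff equal to the mean of compounds falling between control-based bounds plus 3 SD, cut at about 20% in these data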
Target sequence (O14672 214-748 limits assumed): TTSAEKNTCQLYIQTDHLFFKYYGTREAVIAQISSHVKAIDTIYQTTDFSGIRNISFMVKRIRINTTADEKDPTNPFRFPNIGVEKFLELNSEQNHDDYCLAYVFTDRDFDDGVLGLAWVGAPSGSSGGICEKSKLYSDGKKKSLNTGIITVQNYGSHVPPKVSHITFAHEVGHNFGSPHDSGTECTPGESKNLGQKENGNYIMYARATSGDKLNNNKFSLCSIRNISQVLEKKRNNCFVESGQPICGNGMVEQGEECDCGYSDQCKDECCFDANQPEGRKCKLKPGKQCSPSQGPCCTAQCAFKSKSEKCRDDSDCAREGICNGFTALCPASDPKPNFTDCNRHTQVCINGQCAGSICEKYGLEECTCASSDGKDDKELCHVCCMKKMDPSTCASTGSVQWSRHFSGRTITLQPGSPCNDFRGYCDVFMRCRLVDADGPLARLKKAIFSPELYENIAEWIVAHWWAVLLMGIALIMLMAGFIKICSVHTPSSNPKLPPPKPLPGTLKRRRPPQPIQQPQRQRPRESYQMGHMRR
PLCg1 inh: PLC-gamma1 (human) inhibition, primary screen. purified PLC-gamma1, fluorogenic substrate, fluorescence. inhibition, % at 12.2 µM. actives 0.84% (n = 370,000)
ADAM10 counter: counter-screen for ADAM17 exosite inhibitors: inhibitors of human ADAM10. shares compounds with ADAM17 inh. recombinant ADAM10, EDANS/DABCYL FRET peptide cleavage, 3 h. inhibition, % at 6.95 µM. actives 47% (n = 2,900). AID 743256;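 active = mean inhibition over the triplicate runs exceeds the activity threshold set in the earlier primary screen, cut at about 20% in these data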
ADAM17 confirm: confirmation of inhibitors of human ADAM17; shares compounds with ADAM17 inh; recombinant ADAM17, EDANS/DABCYL QFRET peptide cleavage; inhibition, % at 6.95 µM; actives 65% (n = 2,900);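 active = mean inhibition across replicates above the hit cutoff set in the primary screen, cut at about 8.5% in these data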
PLCg1 ctr: counter-screen for PLC-beta3 inhibitors: inhibitors of human PLC-gamma1. shares compounds with PLCg1 inh. purified PLC-gamma1, fluorogenic substrate, fluorescence. inhibition, % at 12.3 µM. actives 3.1% (n = 3,300). AID 743258
PLCbeta3 conf: human PLC-beta3 inhibition, confirmation; inhibition, % at 12.3 µM; shares compounds with PLCg1 inh; purified PLC-beta3, fluorogenic substrate fluorescence; actives 1% (n = 3,300); in the data active = inhibition above about 11%
Large screens that a line does not name were inactive (follow-up assays come after a bar, where shown). Cut-off read from the data, not from the text of the source, unless noted: active = inhibition above about 9.5%; inactive = the rest.

N=c1c2c(ncn1Cc1ccco1)Oc1cc(O)ccc1C2c1ccccc1 (stereo unspecified)	none
Cc1cccc(NC(=O)C(=O)NCC2CCCN2S(=O)(=O)c2cccs2)c1 (stereo unspecified)	PLCg1 inh 9.5 | PLCg1 ctr inactive | PLCbeta3 conf inactive
Cc1cc(OCC(=O)OCC(=O)NCc2ccc3c(c2)OCO3)ccc1Cl	ADAM17 inh 11, PLCg1 inh 10 | ADAM10 counter inactive | ADAM17 confirm 9.1 | PLCg1 ctr inactive | PLCbeta3 conf inactive
CCCNC(=O)N1CC[C@H]2[C@@H]1c1cc(-c3ccc(F)cc3)ccc1N(C)[C@H]2CO	none (no result: Tb MetRS inh)
COc1ccccc1N1CCN(CCCN=C2CC(=O)N(C)C(=O)N2C)CC1	none
CCCCCCCCN1C(=O)[C@@H](CC(=O)N2CCN(C(=O)C3CC3)CC2)C[C@@]2(C(=O)OC)C1=C[C@H](C(C)(C)C)O[C@@H]2C	none (no result: Tb MetRS inh)
CCCNC(=O)c1cc2cc([N+](=O)[O-])ccc2s1	none
O=C(O)c1cc([N+](=O)[O-])ccc1-c1ccc([N+](=O)[O-])cc1C(=O)O	ADAM17 inh 9.4, PLC-beta3 inh 12, PLCg1 inh 20 | ADAM10 counter inactive | ADAM17 confirm inactive | PLCg1 ctr inactive | PLCbeta3 conf inactive
CCOC(=O)N1CCN(CCC(=O)Nc2ccc(C)cc2)CC1	PLCg1 inh 11 | PLCg1 ctr inactive | PLCbeta3 conf inactive
O=C1NC[C@H](Cc2ccccc2)N(C[C@H]2CCCN2C[C@H](Cc2ccccc2)N2C[C@H](Cc3ccccc3)N(CC3CCCCC3)C(=O)C2=O)C1=O	ADAM17 inh 9.0, PLCg1 inh 14 | ADAM10 counter 20 | ADAM17 confirm 9.3 | PLCg1 ctr inactive | PLCbeta3 conf inactive
CCOC(=O)COc1ccc2ccccc2c1/C=C/[N+](=O)[O-]	none
CCc1ccc(OC)c(S(=O)(=O)Nc2ccc(Cc3ccncc3)cc2)c1	ADAM17 inh 9.2, PLCg1 inh 14 | ADAM10 counter inactive | ADAM17 confirm inactive | PLCg1 ctr inactive | PLCbeta3 conf inactive
CC(C)(C)c1cc(C(=O)CCN2CCOCC2)cc(C(C)(C)C)c1O	ADAM17 inh 9.4, PLCg1 inh 13 | ADAM10 counter inactive | ADAM17 confirm inactive | PLCg1 ctr inactive | PLCbeta3 conf inactive
C[C@H](CO)N1C[C@H](C)[C@@H](CN(C)Cc2ccccc2)Oc2c(NC(=O)c3ccncc3)cccc2C1=O	none
Oc1ccc(C[C@H]2CNCCN2CCC23CC4CC(CC(C4)C2)C3)cc1	ADAM17 inh 11, PLC-beta3 inh 11, PLCg1 inh 9.8 | ADAM10 counter inactive | ADAM17 confirm inactive | PLCg1 ctr inactive | PLCbeta3 conf inactive
CSCCC(NC(=O)C12CC3CC(CC(C3)C1)C2)C(=O)OCC(=O)c1ccc(C)cc1 (stereo unspecified)	PLCg1 inh 11 | PLCg1 ctr inactive | PLCbeta3 conf inactive
CC(C)Oc1ccc(S(=O)(=O)N2CCOCC2)cc1NC(=O)c1ccc(N2CCCC2=O)cc1	none
COc1ccc(-c2csc(NC(=O)CS(=O)(=O)c3ccccc3)n2)cc1	none
Cc1ccc(-n2cc(CN3CCNC(=O)CC3)c(-c3ccc(F)cc3)n2)cc1	none
COc1ccccc1CNC(=O)Cn1cc([N+](=O)[O-])ccc1=O	none
O=C(Nc1ccc(Cl)cc1F)c1cc(S(=O)(=O)N2CCCCC2)ccc1F	PLCg1 inh 12 | PLCg1 ctr inactive | PLCbeta3 conf inactive
CCOc1ccc(C(=O)N(CN2CCCC2=O)c2ccccc2)cc1	PLCg1 inh 9.9 | PLCg1 ctr inactive | PLCbeta3 conf inactive
COc1ccc(Cl)cc1NC(=S)NC1CCCC1	none
O=C(CC1SC(=Nc2ccccc2)N(CCc2c[nH]c3ccccc23)C1=O)Nc1ccccc1F (stereo unspecified)	ADAM17 inh 9.9, PLC-beta3 inh 13 | ADAM10 counter 24 | ADAM17 confirm 13 | PLCg1 ctr inactive | PLCbeta3 conf inactive
O=C(O)c1ccc(S(=O)(=O)NCC2CCCO2)cc1 (stereo unspecified)	PLCg1 inh 11.0 | PLCg1 ctr inactive | PLCbeta3 conf inactive
COc1ccccc1NS(=O)(=O)c1cc(NC(=O)c2[nH]c(C)c(C(C)=O)c2C)ccc1N1CCOCC1	none
CCOC(=O)C1(CCCc2ccccc2)CCN(C(=O)C(C)n2cncn2)CC1 (stereo unspecified)	PLCg1 inh 9.5 | PLCg1 ctr inactive | PLCbeta3 conf inactive
CNS(=O)(=O)c1cccc(C(=O)OCC(=O)NC2CCCC2)c1	ADAM17 inh 8.9, PLCg1 inh 9.6 | ADAM10 counter inactive | ADAM17 confirm inactive | PLCg1 ctr inactive | PLCbeta3 conf inactive
CS/C(=C\[N+](=O)[O-])Nc1ccc(Cl)cc1	ADAM17 inh 12, PLCg1 inh 11 | ADAM10 counter inactive | ADAM17 confirm inactive | PLCg1 ctr inactive | PLCbeta3 conf inactive
Cn1c(SCCN2CCCC2)nnc1C1CCN(S(=O)(=O)c2cccc(F)c2)CC1	none
COc1ccc(OCc2cc(C(=O)NC(C)Cn3cncn3)no2)c(Cl)c1 (stereo unspecified)	PLCg1 inh 11 | PLCg1 ctr inactive | PLCbeta3 conf inactive
Nc1nc(-c2ccco2)nn1C(=O)c1ccc(Cl)cc1	PLCg1 inh 9.8 | PLCg1 ctr inactive | PLCbeta3 conf inactive
O=C(CC1SC(=NC2CCCCC2)NC1=O)Nc1ccccc1 (stereo unspecified)	PLCg1 inh 11 | PLCg1 ctr inactive | PLCbeta3 conf inactive
OC(COc1ccc(Br)cc1)Cn1ccnc1 (stereo unspecified)	none
Cc1ccc(S(=O)(=O)Nc2c(C)cc(C)nc2Cl)cc1	none
COc1ccc(-c2csc(C(O)c3ccc(F)c(OC)c3)n2)cc1 (stereo unspecified)	none
Cc1nn(-c2ccccc2)c(C)c1-c1nnc(-c2c(C)nn(-c3ccccc3)c2C)o1	none

Screens deposited in PubChem by The Scripps Research Institute Molecular Screening Center.
